Compound activity as filed in PubChem BioAssay.
proCasp7 act: activates human procaspase-7, counter-screen for procaspase-3 activators; hit rate 0.093% among 330,000; P55210; recombinant procaspase-7, Ac-DEVD-pNA absorbance 405 nm; D23A/D198A/D206A triple mutant, cannot self-cleave; scale: DMSO 0, 5 µM enzyme 100; activation, % at 8.5 µM;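 active = percent activation above the screen-wide mean plus 3 SD, cut at about 25% in these data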
Target sequence (P55210 whole entry D23A/D198A/D206A): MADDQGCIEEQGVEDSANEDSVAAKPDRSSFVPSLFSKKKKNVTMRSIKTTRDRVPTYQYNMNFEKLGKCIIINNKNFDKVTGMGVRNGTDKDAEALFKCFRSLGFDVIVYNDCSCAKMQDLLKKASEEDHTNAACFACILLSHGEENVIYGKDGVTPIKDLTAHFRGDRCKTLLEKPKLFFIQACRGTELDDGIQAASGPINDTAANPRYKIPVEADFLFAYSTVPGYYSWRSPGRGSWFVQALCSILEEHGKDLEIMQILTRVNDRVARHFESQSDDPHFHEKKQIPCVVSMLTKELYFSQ
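signal = Epi-absorbance of released pNA at 405 nm, two timepoints | assay system = Uncleavable procaspase-7 mutant enzyme | reagent = Ac-DEVD-pNA substrate, 400 µM as added | times = 1 h enzyme–compound preincubation and 2 h substrate reaction, both 25 °C | benchmarks = low DMSO alone, high DMSO plus 5 µM PC-7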
MsrA act: activators of bovine methionine sulfoxide reductase A; hit rate 0.3% among 360,000; AID 602163; purified bovine MsrA, absorbance read-out; activation, % at 10.6 µM; in the data active = activation above about 7.5%
Tb MetRS inh: Trypanosoma brucei MetRS inhibition; hit rate 0.4% among 360,000; inhibition, % at 11.9 µM; purified T. brucei MetRS, ATP depletion, Kinase-Glo luminescence; AID 624268;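 active = inhibition above a per-plate cutoff of the control wells' mean inhibition plus 3 SD, cut at about 5.5% in these data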
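Test system – parasite MetRS enzyme · Reagent – substrates ATP, L-methionine and bulk Escherichia coli tRNA · Doses – 11.9 µM compound single dose, 0.9% DMSO · Times – 15 min enzyme-compound preincubation, 2 h reaction, 10 min detection, 25 °C · Signal – Kinase-Glo luminescence, ATP depletion format · Controls – DMSO-only wells as low control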
MsrA inh: inhibitors of bovine MsrA | hit rate 0.75% among 360,000 | purified bovine MsrA, absorbance read-out | AID 651718 | inhibition, % at 15.5 µM; in the data active = inhibition above about 4.5%
procasp3 activ: activators of human procaspase-3; P42574; recombinant procaspase-3 D3A, Ac-DEVD-pNA absorbance 405 nm; activation, % at 8.5 µM; hit rate 0.11% among 330,000; AID 463141;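 active = activation above the mean of all tested compounds plus 3 SD, cut at about 21% in these data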
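Assay system: Autoprocessing-dead procaspase-3 D3A mutant enzyme; also added: Ac-DEVD-pNA; doses: one concentration, 8.5 µM nominal, 0.8% DMSO; times: 1 h compound preincubation, 2 h substrate hydrolysis at 25 °C; technique: 405 nm absorbance of p-nitroaniline, reads at 0 and 120 min; measure: % activation between DMSO and enzyme-spiked controls; repeats: single replicate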
Numbers stand for hits; 0 = inactive; - = not tested or not shown. An excerpt weighted towards active compounds, which were near 1.5% of everything screened.

SMILES | proCasp7 act | MsrA act | Tb MetRS inh | MsrA inh | procasp3 activ
COC(=O)[C@]12C[C@H](CC(=O)NCCCCc3ccccc3)C(=O)N(Cc3ccccc3)C1=C[C@H](C(C)(C)C)O[C@@H]2C | - | - | - | 0 | -
O=c1[nH]sc2ccccc12 | - | 13 | 0 | 0 | -
Cc1c(N=Cc2nc3ccccc3n2C)c(=O)n(-c2ccccc2)n1C | 0 | 0 | 0 | 5.1 | 0
CC(=O)Nc1ccc(S(=O)(=O)NCCSCc2ccc(Cl)cc2Cl)cc1 | 0 | 0 | 13 | 0 | 0
COc1ccc(C(=O)NCC2CCN(C(=O)C(=O)c3cccs3)CC2)cc1 | - | - | - | 0 | -
CCn1cnc2c([N+](=O)[O-])c(NS(=O)(=O)c3ccc(C)cc3)ccc21 | 0 | 12 | 0 | 0 | 0
C=CCCC1CN(Cc2ccc(OC)cc2)S(=O)(=O)c2c(cccc2N(C)S(=O)(=O)c2ccc(C)cc2)O1 (centres undefined) | - | - | - | 0 | -
O=C(NCCCNc1ccc(C(F)(F)F)cc1[N+](=O)[O-])c1cc(F)c(F)cc1Cl | 0 | 8.7 | 0 | 0 | 0
NS(=O)(=O)c1ccc(N2N=C(c3ccccc3)CC2c2ccc(F)cc2)cc1 (centres undefined) | 86 | 0 | 0 | 0 | 64
O=C(Nc1ccc(F)cc1F)c1ccc(-n2cccn2)c([N+](=O)[O-])c1 | 0 | 0 | 0 | 0 | 0
COC(=O)C1=C(N)Oc2cc(C)n(CC3CCCO3)c(=O)c2C1c1ccc(Cl)c(Cl)c1 (centres undefined) | 0 | 0 | 38 | 0 | 0
C/C(=N\NC(=O)c1ccncc1)c1ccc(N(C)C)cc1 | 0 | 0 | 0 | 4.7 | 0
O=C(/C=C/c1cn(-c2ccccc2)nc1-c1ccccc1)Nc1ccc(C(=O)O)cc1 | 0 | 0 | 0 | 0 | 0
CCOC(=O)C1=CC[C@@H](c2ccccc2)C(C#N)(C#N)[C@H]1/C=C/c1ccccc1 | - | - | - | 0 | -
Cc1ccc(CNC(=O)/C(C#N)=C\c2ccc(N(C)C)cc2)cc1 | 0 | - | - | - | 22
Cc1nc(N)c(C#N)c(-c2cccnc2)c1C | 0 | 0 | 0 | 0 | 0
O=C(CN1C(=O)N/C(=C\c2ccccc2OCc2ccc(C(=O)O)cc2)C1=O)Nc1ccccc1F | 0 | 0 | 0 | 4.6 | 0
Cc1c(N=Cc2nc3ccccc3[nH]2)c(=O)n(-c2ccccc2)n1C | 0 | 0 | 0 | 0 | 0
CN(C)c1ccc(/C=N\NC(=O)c2csnn2)cc1 | 0 | 0 | 0 | 7.3 | 0
COc1cc(NCCCCC(C)N)c2nccc(C)c2c1 (centres undefined) | - | 0 | 0 | 0 | -
C[C@@H]1COc2cc(N3CCCC3)ccc2S(=O)(=O)N1 | - | - | - | 0 | -
Cn1cc(C(=O)N/N=C/C(Br)=C\c2ccccc2)ccc1=O | 0 | 0 | 0 | 5.4 | 0
Cc1cc2cc(C(c3nnnn3CC3CCCO3)N3CCCc4ccccc43)c(=O)[nH]c2cc1C (centres undefined) | - | 0 | 0 | 4.6 | -
CCN(CC)c1nc(N)c([N+](=O)[O-])c(NCCO)n1 | 0 | 0 | 0 | 4.7 | 0
COc1cc(/C=N/NC(=O)C(Cc2c[nH]c3ccccc23)NC(=O)OCC(C)C)cc([N+](=O)[O-])c1O (centres undefined) | 0 | 0 | 0 | 0 | 0
SMILES | proCasp7 act | MsrA act | Tb MetRS inh | MsrA inh | procasp3 activ
N#C/C(=C/c1ccc(Sc2nc3ccccc3[nH]2)o1)c1cccc(Br)c1 | 0 | 0 | 19 | 0 | 0
C=CCNc1cccc2c1S(=O)(=O)N[C@H](Cc1ccccc1)CO2 | - | - | - | 0 | -
COc1ccc(CNC(=O)CSc2nc3ccc(OC)cc3[nH]2)cc1 | 0 | 0 | 0 | 0 | 0
CC(=O)N1C[C@@H](CN2C(=O)CCC2=O)[C@@H]2C[C@H]1c1ccccc1N2C | - | - | - | 0 | -
CN(C)c1ccc(C=Nc2ccccc2C(N)=O)cc1 | 0 | 0 | 0 | 5.6 | 0
Cc1cccc(NC(=O)CSc2nnc(-c3ccco3)c(-c3ccco3)n2)c1 | - | 0 | 0 | 4.9 | -
COc1ccccc1-c1ccc([C@@H]2C[C@H]3[C@H](CON3C)CN2CC2CCCCC2)cc1 | - | - | - | 0 | -
O=C1NC(Cc2cnc[nH]2)C(=O)N2CCCC12 (centres undefined) | - | - | - | 0 | -
COC(=O)c1cc2c(c3c4cc(F)ccc4n(S(=O)(=O)c4ccc(C)cc4)c13)C(=O)N(Cc1ccccc1OC)C2 | - | - | - | 0 | -
COc1cc(NCCCC(C)N)c2ncccc2c1 (centres undefined) | - | 12 | 0 | 0 | -
CN1CCN(C/C(=C2/N=C(c3ccccc3)OC2=O)N(C)C)CC1 | 0 | 0 | 0 | 4.6 | 0
